Published values collected from several papers.
Compare with care: the assays were run in different laboratories.
EGFR L861Q: Epidermal growth factor receptor (EGFR, Homo sapiens, UniProt P00533, L861Q)

The remaining binding of CN1CCN(C(=O)c2ccc(NC(=O)Nc3ccc(N(C)c4ccnc(Nc5ccc(CS(C)(=O)=O)cc5)n4)cc3)cc2)CC1 is reported as 87% (Epidermal growth factor receptor (EGFR, Homo sapiens, UniProt P00533, del746-750); binding; 1 µM).
CCCCC(=O)Nc1ccc(-c2ccc3ncn(CCC)c(=O)c3c2)cn1 gave a remaining binding of 100% (Epidermal growth factor receptor (EGFR, Homo sapiens, UniProt P00533, G719S); binding; competition with immobilised ligand; 0.5 µM).
The remaining binding of Cc1ccc(NC(=O)c2ccnc(C(F)(F)F)c2)cc1-c1cc(OCCO)nc(N2CCOCC2)c1 is reported as 92% (EGFR L861Q; binding; 1 µM).
CC#CC(=O)N1CCC[C@H]1c1nc(-c2ccc(C(=O)Nc3ccccn3)cc2)c2c(N)nccn12 has an inhibition of 3% (Epidermal growth factor receptor (EGFR, Homo sapiens, UniProt P00533, G719C); enzyme activity; inhibitor; 1 µM).
COc1ccc2[nH]c3c4[nH]c5ccc(OC)cc5c4c4c(c3c2c1)C(=O)NC4=O gave a remaining binding of 45% (Epidermal growth factor receptor (EGFR, Homo sapiens, UniProt P00533, T790M); binding; 1 µM).
C=CC(=O)N1CCC([C@@H]2CCNc3c(C(N)=O)c(-c4ccc(Oc5ccccc5)cc4)nn32)CC1 has an inhibition of 73% (EGFR L861Q; cell-free assay; 1 µM).
COc1ccc2oc(-c3ccc4nc(N)oc4c3)c/c(=N\c3ccccc3NC(=O)CCN)c2c1 has a remaining binding of 92% (Epidermal growth factor receptor (EGFR, Homo sapiens, UniProt P00533, L858R); binding; 1 µM).
For CO[C@@H]1[C@H](N(C)C(=O)c2ccccc2)C[C@H]2O[C@]1(C)n1c3ccccc3c3c4c(c5c6ccccc6n2c5c31)C(=O)NC4, the inhibition was 55% (Epidermal growth factor receptor (EGFR, Homo sapiens, UniProt P00533); enzyme activity; inhibitor; 1 µM).
For C1=C/COCc2cc(ccc2OCCN2CCCC2)Nc2nccc(n2)-c2cccc(c2)COC/1, the remaining binding was 99% (Epidermal growth factor receptor (EGFR, Homo sapiens, UniProt P00533, del747-752/P753S); binding; 0.1 µM).
